Data reported in ChEMBL document CHEMBL4196144, “Minor Nortriterpenoids from the Twigs and Leaves of Rhododendron latoucheae” (J Nat Prod, 2018).

Test system: Influenza A virus
Test: Antiviral activity against Influenza A virus A/95-359 infected in MDCK cells assessed as inhibition of virus-induced cytopathic effect
Assay type: functional, organism-based
Conditions: A/95-359, MDCK
In short: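 MDCK cells; IC50 given as the mean of three independent determinations.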

Row | SMILES | IC50 [µM]
1 | CC1=C2C3=CC[C@@H]4[C@@]5(C)CC[C@@H](O)[C@](C)(CO)[C@@H]5CC[C@@]4(C)[C@]3(C)CC[C@]23CC[C@@]1(C)OO3 | > 11.1
2 | CCOC(=O)C1=C[C@@H](OC(CC)CC)[C@H](NC(C)=O)[C@@H](N)C1 [OSELTAMIVIR] | 1.63
3 | Cc1ccc2c(c1C)C1=CC[C@@H]3[C@@]4(C)[C@H](O)[C@@H](O)[C@@H](O)[C@@](C)(CO)[C@@H]4CC[C@@]3(C)[C@]1(C)CC2 | > 1.23
4 | Cc1ccc2c(c1C)C1=CC[C@@H]3[C@@]4(C)CC[C@@H](O)[C@](C)(CO)[C@@H]4CC[C@@]3(C)[C@]1(C)CC2 | > 11.1
5 | Cc1ccc2c(c1C)C1=CC[C@@H]3[C@@]4(C)C[C@@H](O)[C@@H](O)[C@](C)(CO)[C@@H]4CC[C@@]3(C)[C@]1(C)CC2 | > 3.7
6 | Cc1ccc2c(c1C)C1=CC[C@@H]3[C@@]4(C)C[C@@H](O)[C@H](O)[C@@](C)(CO)[C@@H]4CC[C@@]3(C)[C@]1(C)CC2 | 1.23
7 | Cc1ccc2c(c1C)C1=CC[C@@H]3[C@@]4(C)[C@H](O)C[C@@H](O)[C@](C)(CO)[C@@H]4CC[C@@]3(C)[C@]1(C)CC2 | > 3.7
8 | CC(=O)CCC1=C(C(C)=O)C2=CC[C@@H]3[C@@]4(C)C[C@@H](O)[C@@H](O)[C@](C)(CO)[C@@H]4CC[C@@]3(C)[C@]2(C)CC1 | > 33.3
9 | CC1=C2C3=CC[C@@H]4[C@@]5(C)CC[C@@H](O)[C@@](C)(CO)[C@@H]5CC[C@@]4(C)[C@]3(C)CC[C@@]23CC[C@]1(C)OO3 | > 11.1
10 | CC1=C2C3=CC[C@@H]4[C@@]5(C)C[C@@H](O)[C@@H](O)[C@@](C)(CO)[C@@H]5CC[C@@]4(C)[C@]3(C)CC[C@@]23CC[C@]1(C)OO3 | > 33.3

Test system: not listed separately
Test: Cytotoxicity against African green monkey Vero cells measured after 48 hrs
Assay type: cell-based
Conditions: chlorocebus sabaeus, read-out: TC50
In short: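 TC50 is the concentration that inhibits Vero cell growth by 50%. It is used with the antiviral IC50 to give a selectivity index (TC50/IC50).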

Row | SMILES | CC50 at 48 h [µM]
11 | CC1=C2C3=CC[C@@H]4[C@@]5(C)CC[C@@H](O)[C@](C)(CO)[C@@H]5CC[C@@]4(C)[C@]3(C)CC[C@]23CC[C@@]1(C)OO3 | 33.3
12 | Cc1ccc2c(c1C)C1=CC[C@@H]3[C@@]4(C)[C@H](O)[C@@H](O)[C@@H](O)[C@@](C)(CO)[C@@H]4CC[C@@]3(C)[C@]1(C)CC2 | 1.78
13 | Cc1ccc2c(c1C)C1=CC[C@@H]3[C@@]4(C)CC[C@@H](O)[C@](C)(CO)[C@@H]4CC[C@@]3(C)[C@]1(C)CC2 | 5.34
14 | Cc1ccc2c(c1C)C1=CC[C@@H]3[C@@]4(C)C[C@@H](O)[C@@H](O)[C@](C)(CO)[C@@H]4CC[C@@]3(C)[C@]1(C)CC2 | 3.7
15 | Cc1ccc2c(c1C)C1=CC[C@@H]3[C@@]4(C)C[C@@H](O)[C@H](O)[C@@](C)(CO)[C@@H]4CC[C@@]3(C)[C@]1(C)CC2 | 1.78
16 | Nc1nc2c(ncn2COCCO)c(=O)[nH]1 [ACYCLOVIR] | > 100
17 | Cc1ccc2c(c1C)C1=CC[C@@H]3[C@@]4(C)[C@H](O)C[C@@H](O)[C@](C)(CO)[C@@H]4CC[C@@]3(C)[C@]1(C)CC2 | 11.1
18 | CC(=O)CCC1=C(C(C)=O)C2=CC[C@@H]3[C@@]4(C)C[C@@H](O)[C@@H](O)[C@](C)(CO)[C@@H]4CC[C@@]3(C)[C@]2(C)CC1 | 69.3
19 | CC1=C2C3=CC[C@@H]4[C@@]5(C)CC[C@@H](O)[C@@](C)(CO)[C@@H]5CC[C@@]4(C)[C@]3(C)CC[C@@]23CC[C@]1(C)OO3 | 57.7
20 | CC1=C2C3=CC[C@@H]4[C@@]5(C)C[C@@H](O)[C@@H](O)[C@@](C)(CO)[C@@H]5CC[C@@]4(C)[C@]3(C)CC[C@@]23CC[C@]1(C)OO3 | 23.1

Test system: Human alphaherpesvirus 1
Test: Antiviral activity against HSV1 F VR 733 infected in African green monkey Vero cells assessed as inhibition of virus-induced cytopathic effect
Assay type: functional, organism-based
Conditions: Human alphaherpesvirus 1, Strain F ATCC VR 733, Vero

Row | SMILES | IC50 [µM]
21 | CC1=C2C3=CC[C@@H]4[C@@]5(C)CC[C@@H](O)[C@](C)(CO)[C@@H]5CC[C@@]4(C)[C@]3(C)CC[C@]23CC[C@@]1(C)OO3 | > 11.1
22 | Cc1ccc2c(c1C)C1=CC[C@@H]3[C@@]4(C)[C@H](O)[C@@H](O)[C@@H](O)[C@@](C)(CO)[C@@H]4CC[C@@]3(C)[C@]1(C)CC2 | > 0.41
23 | Cc1ccc2c(c1C)C1=CC[C@@H]3[C@@]4(C)CC[C@@H](O)[C@](C)(CO)[C@@H]4CC[C@@]3(C)[C@]1(C)CC2 | > 1.23
24 | Cc1ccc2c(c1C)C1=CC[C@@H]3[C@@]4(C)C[C@@H](O)[C@@H](O)[C@](C)(CO)[C@@H]4CC[C@@]3(C)[C@]1(C)CC2 | > 1.23
25 | Cc1ccc2c(c1C)C1=CC[C@@H]3[C@@]4(C)C[C@@H](O)[C@H](O)[C@@](C)(CO)[C@@H]4CC[C@@]3(C)[C@]1(C)CC2 | 0.41
26 | Nc1nc2c(ncn2COCCO)c(=O)[nH]1 [ACYCLOVIR] | 0.41
27 | Cc1ccc2c(c1C)C1=CC[C@@H]3[C@@]4(C)[C@H](O)C[C@@H](O)[C@](C)(CO)[C@@H]4CC[C@@]3(C)[C@]1(C)CC2 | > 3.7
28 | CC(=O)CCC1=C(C(C)=O)C2=CC[C@@H]3[C@@]4(C)C[C@@H](O)[C@@H](O)[C@](C)(CO)[C@@H]4CC[C@@]3(C)[C@]2(C)CC1 | > 33.3
29 | CC1=C2C3=CC[C@@H]4[C@@]5(C)CC[C@@H](O)[C@@](C)(CO)[C@@H]5CC[C@@]4(C)[C@]3(C)CC[C@@]23CC[C@]1(C)OO3 | > 11.1
30 | CC1=C2C3=CC[C@@H]4[C@@]5(C)C[C@@H](O)[C@@H](O)[C@@](C)(CO)[C@@H]5CC[C@@]4(C)[C@]3(C)CC[C@@]23CC[C@]1(C)OO3 | 6.41

Test system: not listed separately
Test: Selectivity index, ratio of TC50 for African green monkey Vero cells to IC50 for HSV1 strain F VR 733 infected in African green monkey Vero cells
Assay type: toxicity
Conditions: read-out: Selectivity Index
In short: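 Calculated as TC50/IC50 in Vero cells. TC50 is the cytotoxic concentration that inhibits Vero cell growth by 50%. No SI was assigned where it could not be determined under the test conditions.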

Row | SMILES | selectivity ratio
31 | Cc1ccc2c(c1C)C1=CC[C@@H]3[C@@]4(C)C[C@@H](O)[C@H](O)[C@@](C)(CO)[C@@H]4CC[C@@]3(C)[C@]1(C)CC2 | 4.3
32 | Nc1nc2c(ncn2COCCO)c(=O)[nH]1 [ACYCLOVIR] | > 244
33 | CC1=C2C3=CC[C@@H]4[C@@]5(C)C[C@@H](O)[C@@H](O)[C@@](C)(CO)[C@@H]5CC[C@@]4(C)[C@]3(C)CC[C@@]23CC[C@]1(C)OO3 | 3.6

Test system: not listed separately
Test: Cytotoxicity against MDCK cells measured after 48 hrs
Assay type: cell-based, Canis lupus familiaris
Conditions: dog, read-out: TC50
In short: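 TC50 is the concentration that inhibits MDCK cell growth by 50%, reported as the mean of three independent determinations. It is paired with the anti-influenza A IC50 to give a selectivity index (TC50/IC50).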

Row | SMILES | CC50 at 48 h [µM]
34 | CC1=C2C3=CC[C@@H]4[C@@]5(C)CC[C@@H](O)[C@](C)(CO)[C@@H]5CC[C@@]4(C)[C@]3(C)CC[C@]23CC[C@@]1(C)OO3 | 19.2
35 | Cc1ccc2c(c1C)C1=CC[C@@H]3[C@@]4(C)[C@H](O)[C@@H](O)[C@@H](O)[C@@](C)(CO)[C@@H]4CC[C@@]3(C)[C@]1(C)CC2 | 2.57
36 | Cc1ccc2c(c1C)C1=CC[C@@H]3[C@@]4(C)CC[C@@H](O)[C@](C)(CO)[C@@H]4CC[C@@]3(C)[C@]1(C)CC2 | 19.2
37 | Cc1ccc2c(c1C)C1=CC[C@@H]3[C@@]4(C)C[C@@H](O)[C@@H](O)[C@](C)(CO)[C@@H]4CC[C@@]3(C)[C@]1(C)CC2 | 7.7
38 | Cc1ccc2c(c1C)C1=CC[C@@H]3[C@@]4(C)C[C@@H](O)[C@H](O)[C@@](C)(CO)[C@@H]4CC[C@@]3(C)[C@]1(C)CC2 | 3.7
39 | Cc1ccc2c(c1C)C1=CC[C@@H]3[C@@]4(C)[C@H](O)C[C@@H](O)[C@](C)(CO)[C@@H]4CC[C@@]3(C)[C@]1(C)CC2 | 16
40 | CC(=O)CCC1=C(C(C)=O)C2=CC[C@@H]3[C@@]4(C)C[C@@H](O)[C@@H](O)[C@](C)(CO)[C@@H]4CC[C@@]3(C)[C@]2(C)CC1 | > 100
41 | CC1=C2C3=CC[C@@H]4[C@@]5(C)CC[C@@H](O)[C@@](C)(CO)[C@@H]5CC[C@@]4(C)[C@]3(C)CC[C@@]23CC[C@]1(C)OO3 | 19.2
42 | CC1=C2C3=CC[C@@H]4[C@@]5(C)C[C@@H](O)[C@@H](O)[C@@](C)(CO)[C@@H]5CC[C@@]4(C)[C@]3(C)CC[C@@]23CC[C@]1(C)OO3 | 57.7

Test system: not listed separately
Test: Selectivity index, ratio of TC50 for MDCK cells to IC50 for Influenza A virus A/95-359 infected in MDCK cells
Assay type: toxicity, cell-based
Conditions: dog, read-out: Selectivity Index
In short: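 Ratio of TC50 to IC50, both in MDCK cells. TC50 is the concentration that inhibits MDCK cell growth by 50%. Values are means of three independent determinations. No SI was assigned where it could not be determined under the test conditions.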

Row | SMILES | selectivity ratio
43 | Cc1ccc2c(c1C)C1=CC[C@@H]3[C@@]4(C)C[C@@H](O)[C@H](O)[C@@](C)(CO)[C@@H]4CC[C@@]3(C)[C@]1(C)CC2 | 3
